This is an account of results in ChEMBL document CHEMBL1154983, “Arylpiperazine-containing pyrrole 3-carboxamide derivatives targeting serotonin 5-HT(2A), 5-HT(2C), and the serotonin transporter as a potential antidepressant” (Bioorg Med Chem Lett, 2010).

The target of assay [1] is Sodium-dependent serotonin transporter (Homo sapiens, UniProt P31645). Kind of assay: Displacement of [3H]imipramine from human SERT expressed in HEK293 cells after 30 mins by rapid filtration assay. The assay is classed as cell-based. The procedure, abridged:
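Frozen membranes were from HEK293 cells expressing human SERT, with 4 nM [3H]imipramine in 50 mM Tris–HCl pH 7.4, 120 mM NaCl and 5 mM KCl. Unlabelled imipramine defined nonspecific binding. Incubation ran 30 min at 27 °C, terminated by rapid filtration through 0.5% PEI-presoaked glass-fibre filters.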

The target in assay [2] is 5-hydroxytryptamine receptor 2A (Homo sapiens, UniProt P28223). The assay is described as follows: Displacement of [3H]ketanserin from human recombinant 5-HT2A receptor expressed in CHO-K1 cells after 60 mins. The assay is classed as cell-based. The procedure, abridged: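 Membranes were from CHO-K1 cells stably expressing 5-HT2A. Radioligand was at 1 nM, with mianserin defining nonspecific binding. Incubation ran 60 min at 27 °C in 50 mM Tris–HCl pH 7.4 with 4 mM CaCl2 and 0.1% ascorbic acid. Harvesting was by filtration through glass-fibre filters presoaked in 0.5% PEI.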
5-hydroxytryptamine receptor 2A, sequence (P28223 whole entry): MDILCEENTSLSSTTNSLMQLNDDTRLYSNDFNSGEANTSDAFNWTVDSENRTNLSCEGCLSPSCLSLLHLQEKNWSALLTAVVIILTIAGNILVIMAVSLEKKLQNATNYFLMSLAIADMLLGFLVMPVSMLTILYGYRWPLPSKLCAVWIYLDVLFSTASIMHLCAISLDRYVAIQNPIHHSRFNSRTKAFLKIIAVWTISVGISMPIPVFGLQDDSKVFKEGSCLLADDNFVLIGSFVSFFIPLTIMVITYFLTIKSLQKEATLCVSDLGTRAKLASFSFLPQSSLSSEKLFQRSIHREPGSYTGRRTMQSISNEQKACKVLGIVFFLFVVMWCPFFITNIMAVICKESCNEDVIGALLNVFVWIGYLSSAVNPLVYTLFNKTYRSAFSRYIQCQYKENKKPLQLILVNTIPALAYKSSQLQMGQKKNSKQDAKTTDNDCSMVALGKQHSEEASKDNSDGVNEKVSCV
For orientation: In a radioligand displacement assay an active substance lowers the binding of a labelled ligand.

The target of assay [3] is T1, 5-hydroxytryptamine receptor 2C (Homo sapiens, UniProt P28335).
T1 sequence (P28335 whole entry): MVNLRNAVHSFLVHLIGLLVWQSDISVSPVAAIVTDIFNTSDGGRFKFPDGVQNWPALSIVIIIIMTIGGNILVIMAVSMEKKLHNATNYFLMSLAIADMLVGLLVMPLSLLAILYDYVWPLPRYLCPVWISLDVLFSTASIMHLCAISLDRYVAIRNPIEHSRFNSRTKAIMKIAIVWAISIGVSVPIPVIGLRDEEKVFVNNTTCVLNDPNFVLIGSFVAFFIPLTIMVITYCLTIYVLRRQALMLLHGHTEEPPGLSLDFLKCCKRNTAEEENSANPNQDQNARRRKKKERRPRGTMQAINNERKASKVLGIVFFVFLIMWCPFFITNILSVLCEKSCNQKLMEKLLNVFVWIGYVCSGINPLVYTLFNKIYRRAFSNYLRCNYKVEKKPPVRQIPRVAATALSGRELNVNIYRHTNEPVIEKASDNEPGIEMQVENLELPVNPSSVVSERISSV
Kind of assay: Displacement of [3H]mesulergine from human recombinant 5-HT2C receptor expressed in CHO-K1 cells after 60 mins by rapid filtration assay. The assay is classed as cell-based. The procedure, abridged:
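Frozen membranes were from CHO-K1 cells stably expressing human recombinant 5-HT2C, with 1.4 nM [3H]mesulergine. Buffer was 50 mM Tris–HCl pH 7.4, 4 mM CaCl2 and 0.1% ascorbic acid, with methiothepin for nonspecific binding. Incubation ran 60 min at 27 °C, stopped by rapid filtration through 0.5% PEI-presoaked glass-fibre filters.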

Assay [4] addresses 5-hydroxytryptamine receptor 7 (Homo sapiens, UniProt P34969). The assay is described as follows: Inhibition of 5HT7 receptor.
The subject of assay [5] is Mus musculus. Kind of assay: Antidepressant activity in mouse assessed as decrease in duration of immobility at 100 mg/kg, po during final 5 mins of the 6 mins session by forced swimming test. The assay is classed as functional. In outline:
(§1)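 Mice swam 10 min in a 25-cm glass cylinder (10 cm diameter) holding 15 cm of water at 23 1 °C. Twenty-four hours later, drug was given po 60 min before retesting. Immobility (floating upright with only small movements keeping head above water) was totalled over the last 5 min of the 6-min test.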

Assay [6] concerns Mus musculus. Kind of assay: Antidepressant activity in mouse assessed as decrease in duration of immobility at 10 mg/kg, po during final 5 mins of the 6 mins session by forced swimming test. The assay is classed as functional. The procedure, abridged: as §1
Assay [7] deals with Mus musculus. The assay is described as follows: Antidepressant activity in mouse assessed as decrease in duration of immobility at 50 mg/kg, po during final 5 mins of the 6 mins session by forced swimming test. The assay is classed as functional, organism-based. Also on record: dose 50 mg/kg. The procedure, abridged: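 Mice swim for 10 min in a 25-cm glass cylinder (10 cm diameter) holding 15 cm of water at 23 ± 1 °C. They are retested 24 h later for 6 min. Compound is suspended in 3% Tween 80 and given orally 60 min before the test. Total immobility time (floating upright, only small head-keeping movements) is scored over the last 5 min. Means ± S.E.M.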

In assay [8] the target is D(2) dopamine receptor (Homo sapiens, UniProt P14416). Kind of assay: Inhibition of dopamine D2 receptor.
D(2) dopamine receptor, sequence (P14416 whole entry): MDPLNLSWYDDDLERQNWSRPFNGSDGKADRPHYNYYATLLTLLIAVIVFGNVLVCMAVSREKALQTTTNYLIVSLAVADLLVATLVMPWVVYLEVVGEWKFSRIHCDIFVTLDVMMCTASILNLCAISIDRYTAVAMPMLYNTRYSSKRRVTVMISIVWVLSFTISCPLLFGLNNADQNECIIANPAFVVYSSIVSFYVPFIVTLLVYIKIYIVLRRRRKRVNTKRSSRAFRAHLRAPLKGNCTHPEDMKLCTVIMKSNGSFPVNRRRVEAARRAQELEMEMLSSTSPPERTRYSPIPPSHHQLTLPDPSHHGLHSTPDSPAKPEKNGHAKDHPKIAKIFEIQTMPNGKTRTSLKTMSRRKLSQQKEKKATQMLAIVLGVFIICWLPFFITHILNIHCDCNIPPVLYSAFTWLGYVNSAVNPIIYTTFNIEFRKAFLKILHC
The target of assay [9] is 5-hydroxytryptamine receptor 6 (Homo sapiens, UniProt P50406). The assay is described as follows: Inhibition of 5HT6 receptor.
5-hydroxytryptamine receptor 6, sequence (P50406 whole entry): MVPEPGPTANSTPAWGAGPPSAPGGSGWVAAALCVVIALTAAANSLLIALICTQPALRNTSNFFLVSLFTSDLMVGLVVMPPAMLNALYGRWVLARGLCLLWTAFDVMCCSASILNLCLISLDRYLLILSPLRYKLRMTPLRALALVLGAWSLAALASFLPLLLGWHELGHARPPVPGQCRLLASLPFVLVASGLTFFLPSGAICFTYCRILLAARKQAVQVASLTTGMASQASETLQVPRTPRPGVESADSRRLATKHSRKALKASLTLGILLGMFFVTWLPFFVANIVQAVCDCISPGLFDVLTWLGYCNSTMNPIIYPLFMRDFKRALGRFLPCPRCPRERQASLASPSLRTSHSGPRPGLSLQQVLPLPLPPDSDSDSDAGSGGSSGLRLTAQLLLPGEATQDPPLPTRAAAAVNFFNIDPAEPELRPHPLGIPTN
In assay [10] the test system is Mus musculus. Kind of assay: Antidepressant activity in mouse assessed as decrease in duration of immobility at 25 mg/kg, po during final 5 mins of the 6 mins session by forced swimming test. The assay is classed as functional. Also on record: scale not given: the % may be the effect or the level left. The procedure, abridged: as §1
The target of assay [11] is T2, 5-hydroxytryptamine receptor 1A (Homo sapiens, UniProt P08908).
T2 sequence (P08908 whole entry): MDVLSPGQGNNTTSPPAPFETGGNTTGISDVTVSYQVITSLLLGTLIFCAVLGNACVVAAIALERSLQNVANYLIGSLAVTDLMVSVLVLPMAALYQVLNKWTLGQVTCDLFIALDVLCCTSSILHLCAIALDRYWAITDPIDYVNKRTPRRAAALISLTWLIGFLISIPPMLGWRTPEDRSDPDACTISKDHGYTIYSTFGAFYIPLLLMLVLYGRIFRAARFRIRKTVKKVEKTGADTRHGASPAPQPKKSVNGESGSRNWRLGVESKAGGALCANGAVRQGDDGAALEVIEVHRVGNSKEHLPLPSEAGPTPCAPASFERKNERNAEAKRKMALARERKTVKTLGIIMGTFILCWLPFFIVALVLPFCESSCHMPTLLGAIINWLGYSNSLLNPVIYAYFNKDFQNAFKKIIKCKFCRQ
The assay is described as follows: Inhibition of 5HT1A receptor.

The target of assay [12] is T3, D(4) dopamine receptor (Homo sapiens, UniProt P21917).
T3 sequence (P21917 whole entry): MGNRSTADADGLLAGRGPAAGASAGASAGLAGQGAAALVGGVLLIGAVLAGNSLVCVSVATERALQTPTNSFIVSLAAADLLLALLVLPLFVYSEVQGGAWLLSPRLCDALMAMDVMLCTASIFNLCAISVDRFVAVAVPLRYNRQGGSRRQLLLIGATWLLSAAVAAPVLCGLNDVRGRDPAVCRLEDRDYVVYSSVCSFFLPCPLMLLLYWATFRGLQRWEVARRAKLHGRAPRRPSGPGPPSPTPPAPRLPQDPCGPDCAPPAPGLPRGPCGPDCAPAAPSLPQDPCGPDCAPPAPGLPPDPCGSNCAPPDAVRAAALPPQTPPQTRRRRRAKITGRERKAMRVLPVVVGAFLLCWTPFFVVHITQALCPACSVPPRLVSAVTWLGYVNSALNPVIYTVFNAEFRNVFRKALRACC
Kind of assay: Inhibition of dopamine D4 receptor.

Assay [13] has as its target D(3) dopamine receptor (Homo sapiens, UniProt P35462). Kind of assay: Inhibition of dopamine D3 receptor.

Calls of active or inactive are those of the source. No cut-off for these calls is given here.

As a reminder, the IC50 is the point on the concentration scale where inhibition reaches its midpoint.

Sodium-dependent serotonin transporter, sequence (P31645 whole entry): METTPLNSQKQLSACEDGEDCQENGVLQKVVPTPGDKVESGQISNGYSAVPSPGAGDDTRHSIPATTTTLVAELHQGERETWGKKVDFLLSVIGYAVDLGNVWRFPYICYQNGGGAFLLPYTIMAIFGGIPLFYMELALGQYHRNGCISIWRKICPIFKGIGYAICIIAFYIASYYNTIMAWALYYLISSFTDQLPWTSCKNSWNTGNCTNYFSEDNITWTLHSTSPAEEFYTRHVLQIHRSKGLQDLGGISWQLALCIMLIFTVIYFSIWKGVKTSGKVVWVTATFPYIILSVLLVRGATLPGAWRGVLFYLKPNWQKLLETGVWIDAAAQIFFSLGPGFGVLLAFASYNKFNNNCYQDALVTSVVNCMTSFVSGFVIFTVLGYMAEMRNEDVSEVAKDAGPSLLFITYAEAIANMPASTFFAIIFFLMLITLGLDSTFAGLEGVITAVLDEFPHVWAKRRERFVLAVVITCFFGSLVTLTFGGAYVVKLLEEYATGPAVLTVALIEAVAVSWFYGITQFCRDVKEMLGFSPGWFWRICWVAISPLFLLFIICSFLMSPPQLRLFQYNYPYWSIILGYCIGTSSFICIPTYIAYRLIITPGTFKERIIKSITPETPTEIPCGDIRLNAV
5-hydroxytryptamine receptor 7, sequence (P34969 whole entry): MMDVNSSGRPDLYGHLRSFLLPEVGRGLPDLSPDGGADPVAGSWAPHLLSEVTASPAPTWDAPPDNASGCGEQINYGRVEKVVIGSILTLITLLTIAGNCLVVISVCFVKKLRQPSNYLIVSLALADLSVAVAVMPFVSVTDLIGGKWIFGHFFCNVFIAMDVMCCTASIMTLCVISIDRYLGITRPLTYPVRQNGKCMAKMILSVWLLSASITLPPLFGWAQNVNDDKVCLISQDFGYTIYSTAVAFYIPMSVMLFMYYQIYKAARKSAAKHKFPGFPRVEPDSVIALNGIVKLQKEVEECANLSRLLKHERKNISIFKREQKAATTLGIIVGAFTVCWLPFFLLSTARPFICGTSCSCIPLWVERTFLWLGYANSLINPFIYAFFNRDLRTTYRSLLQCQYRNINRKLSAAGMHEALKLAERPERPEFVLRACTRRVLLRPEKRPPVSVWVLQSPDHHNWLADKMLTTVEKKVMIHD
D(3) dopamine receptor, sequence (P35462 whole entry): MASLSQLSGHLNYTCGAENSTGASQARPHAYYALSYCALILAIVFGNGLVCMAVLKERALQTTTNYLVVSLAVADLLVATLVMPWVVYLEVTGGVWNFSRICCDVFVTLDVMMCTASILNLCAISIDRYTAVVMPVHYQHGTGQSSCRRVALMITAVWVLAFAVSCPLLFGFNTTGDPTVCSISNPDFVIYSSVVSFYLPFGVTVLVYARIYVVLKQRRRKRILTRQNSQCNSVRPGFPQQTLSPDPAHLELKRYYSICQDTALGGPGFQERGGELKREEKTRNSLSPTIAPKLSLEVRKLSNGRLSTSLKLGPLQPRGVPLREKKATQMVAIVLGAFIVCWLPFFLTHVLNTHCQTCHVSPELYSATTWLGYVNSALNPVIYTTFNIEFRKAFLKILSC

As to `Cc1cccc(N2CCN(CCCNC(=O)c3cc(-c4ccccc4)n(N4CCCCC4)c3C)CC2)c1C`, the IC50 in assay [1] came to 92 nM; in [2] it was 133 nM; in assay [3], 417 nM.

As for `Cc1c(C(=O)NCCCN2CCN(c3cccc(Cl)c3Cl)CC2)cc(-c2ccccc2)n1-c1ccc(F)cc1`, 524 nM corresponded to half-maximal inhibition in assay [4] (IC50).

For the compound `Cc1c(C(=O)NCCCN2CCN(c3cccc(Cl)c3)CC2)cc(-c2ccccc2)n1CC(C)C`, the IC50 in assay [1] worked out at 110 nM; in assay [2] it was 333 nM; in [3] it was 1600 nM.

With `Cc1c(C(=O)NCCCN2CCN(c3cccc(Cl)c3)CC2)cc(-c2ccccc2)n1Cc1ccccc1`, the IC50 in assay [1] is 235 nM; in [2], 179 nM; in assay [3] it was 1440 nM.

`Cc1c(C(=O)NCCCN2CCN(c3cccc(Cl)c3Cl)CC2)cc(-c2ccccc2)n1N1CCCCC1`: in assay [5], the outcome was Active. Also, in assay [4], half-maximal inhibition (IC50) required 493 nM. The result in assay [6] was inactive.

Turning to `CCn1c(-c2ccccc2)cc(C(=O)NCCCN2CCN(c3cccc(C)c3C)CC2)c1C`, the outcome in assay [7] was Active.

On to `Cc1[nH]c(-c2ccccc2)cc1C(=O)NCCCN1CCN(c2cccc(Cl)c2Cl)CC1`, for which the IC50 in assay [8] was 1070 nM; in [1] it was 137 nM; in assay [4], 456 nM; in assay [9] it was 1410 nM; in assay [11], 117 nM; in [12], 1840 nM. In assay [13], this compound yielded an IC50 of 334 nM. The Activity in assay [10] is less than 50%.

Regarding `CCn1c(-c2ccccc2)cc(C(=O)NCCCN2CCN(c3cccc(Cl)c3)CC2)c1C`, the result in assay [5] was inactive.

As for `CCCn1c(-c2ccccc2)cc(C(=O)NCCCN2CCN(c3cccc(Cl)c3Cl)CC2)c1C`, the IC50 in assay [8] turned out to be 3740 nM; in assay [4], 408 nM; in assay [9] it was 1900 nM; in assay [11] it was 94 nM; in assay [12], 645 nM; in assay [13] it was 1070 nM. For the same compound, the Activity in assay [10] was less than 50%; in assay [6], 80%.
